This is a sample that favours compounds with a hit; in the whole collection about 2.1% have one here.
CAL PDZ FP-1 = untagged CAL PDZ binding inhibitors, primary screen, biochemical, fluorescence polarization, HTS; Golgi-associated PDZ and coiled-coil motif-containing protein (Homo sapiens), Q9HD26; inhibition, % at 24.9 µM; purified CAL PDZ, TMR-peptide fluorescence polarization, 1 h; 300,000 tested, 0.92% active;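 active = mean inhibition of at least 30% with at least half of replicates also reaching 30%; inconclusive = no clear call, values can overlap the other calls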;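 also: 0% = DMSO neutral control and 100% = excess unlabeled competitor peptide PRC23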
ARNT TACC3 PPI = disruptors of ARNT/TACC3 protein interaction, primary screen, biochemical, AlphaScreen, single concentration; AlphaScreen His-ARNT PAS-B/GST-TACC3 binding, luminescence; TACC3 fragment carries E629A point mutation; inhibition, % at 9.99 µM; 390,000 tested, 0.66% active; AID 623870, 2012;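 active = mean inhibition of replicates at least 50% and at least half of replicates each reaching 50%; inconclusive = half or more replicates reach 50% but mean below 50%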;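 also: 0% = complete ARNT plus TACC3 wells and 100% = ARNT alone without TACC3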
SR-BI DiI inh = inhibitors of SR-BI mediated HDL lipid uptake, primary screen, ldlA[mSR-BI] cells, fluorescence, single point; 320,000 tested, 0.96% active; Scavenger receptor class B member 1 (Mus musculus), Q61009; ldlA[mSR-BI] CHO cells, DiI-HDL uptake fluorescence, 3 h; AID 488896, 2010; inhibition, % at 12.5 µM;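 active = mean replicate inhibition of at least 70% and a set share of replicates each scoring 70 or more; inconclusive = meets just one of the two criteria; inactive = fails both criteria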;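 also: 0% = median of neutral control wells and 100% = median of positive control wells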
Target sequence (Q61009 whole entry, looked up): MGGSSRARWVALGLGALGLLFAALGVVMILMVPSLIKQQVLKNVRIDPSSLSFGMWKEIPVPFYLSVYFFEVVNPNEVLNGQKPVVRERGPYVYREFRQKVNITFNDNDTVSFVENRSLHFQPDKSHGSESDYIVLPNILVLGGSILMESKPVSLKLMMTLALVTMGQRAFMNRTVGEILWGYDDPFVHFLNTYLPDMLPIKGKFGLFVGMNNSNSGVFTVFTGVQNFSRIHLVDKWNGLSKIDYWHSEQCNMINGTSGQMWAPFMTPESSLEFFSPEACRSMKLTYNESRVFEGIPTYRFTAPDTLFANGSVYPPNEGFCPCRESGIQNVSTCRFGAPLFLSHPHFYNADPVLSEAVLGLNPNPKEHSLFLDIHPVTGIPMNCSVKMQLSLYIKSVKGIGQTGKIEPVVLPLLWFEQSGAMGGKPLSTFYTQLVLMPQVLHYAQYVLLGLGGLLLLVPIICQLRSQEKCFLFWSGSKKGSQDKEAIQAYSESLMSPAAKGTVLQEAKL
CAL PDZ FP-2 = CAL PDZ peptide-binding inhibitors, primary screen, biochemical, fluorescence polarization, Cer-tagged CAL PDZ, HTS | Golgi-associated PDZ and coiled-coil motif-containing protein (Homo sapiens), Q9HD26 | purified CAL PDZ, TMR-peptide fluorescence polarization, 1 h | inhibition, % at 20 µM | 330,000 tested, 0.02% active | AID 504414, 2011;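 active = highest replicate inhibition of at least 40%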;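 also: plate controls were DMSO neutral control wells for no effect and unlabeled competitor peptide control wells for full effect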
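Test system: purified CerCALP PDZ construct; Compound dosing: one concentration, 20 µM compound; Also added: TMR-labelled reporter peptide T*-PRC34 bound in PDZ groove; Read-out: inhibition from polarization loss; Controls: unlabelled peptide and DMSO controls; Signal: FP readout, S and P plane fluorescence; Incubation: 1 h at RT.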
miR122 inh = miR-122 Renilla sensor signal increase in Huh7, primary screen, miR-122 inhibitor project, cell-based, single point, plate reader | activation (reporter increase), % at 12.5 µM | 340,000 tested, 0.3% active | AID 602342, 2012 | Huh7 miR-122 Renilla luciferase sensor, 48 h; neutral wells = 0, positive control = 100;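 active = mean replicate activation score at least 90 and every replicate individually at or above 90; inconclusive = only one of the two criteria met; inactive = neither criterion met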;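 also: higher luciferase means less miR-122 activity so hits act as miR-122 inhibitors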
SR-BI DiI-HDL act = activators of SR-BI mediated DiI-HDL uptake, primary screen, ldlA[mSR-BI] CHO cells, DiI fluorescence | 3 h; 100 = double the neutral-control signal | activation, % at 12.5 µM | AID 504775, 2011 | 320,000 tested, 0.096% active;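 active = mean replicate activation of at least 60% and every replicate at or above 60%; inconclusive = mean or all-replicate condition met, but not both; inactive = mean below 60% and not all replicates reaching 60%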;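 also: 0% = median plate neutral-control signal and 100% = twice that signal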
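Material: SR-BI-overexpressing, LDLR-lacking CHO cells; schedule: compound exposure 3 h, 37 °C; reagent: DiI-labelled HDL at 10 µg/mL final; technique: bottom-read fluorescence, 550/595 nm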
* = called active by the depositor; ? = inconclusive; nt = not tested or not shown; [ ] = dose if it differs, or a comment.

SMILES | CAL PDZ FP-1 | ARNT TACC3 PPI | SR-BI DiI inh | CAL PDZ FP-2 | miR122 inh | SR-BI DiI-HDL act
Oc1ccccc1/C=N/Nc1nc2ccccc2o1 | -1.0 | 7.9 | 93.2* | -1.8 | -48.1 | -93.2
O=C(c1ccc(F)cc1)N1CCCCN2[C@H](CO)[C@H](c3ccc(-c4ccc(F)cc4)cc3)[C@@H]2C1 | nt | 13.1 | nt | nt | -1.1[16.7 µM] | nt
COc1cccc(C(=O)NNC(=O)c2ccc3ccccc3c2O)c1 | -2.6 | -6.0 | 107.5* | -1.1 | nt | -107.5
COc1ccc(S(=O)(=O)N(C)C[C@H]2Oc3ncc(C#CC4(O)CCCC4)cc3C(=O)N([C@H](C)CO)C[C@@H]2C)cc1 | nt | 39.1* | nt | nt | 6.2[16.7 µM] | nt
CCOc1cc(N2CCOCC2)c(OCC)cc1NC(=O)COc1ncnc2ccccc12 | nt | 3.5 | 17.2 | -0.5 | -2.8 | -17.2
CC(C)OC(=O)N(C)C[C@@H]1OCc2ccccc2-c2ccccc2C(=O)N([C@@H](C)CO)C[C@@H]1C | nt | 0.9 | nt | nt | nt | nt
Cc1[nH]c2ccccc2c1C(=O)CCl | 62.6* | -6.6 | -14.2 | -0.5 | nt | 14.2
CCC(=O)N(C)C[C@H]1Oc2cc(-c3ccc(C#N)cc3)ccc2S(=O)(=O)N([C@H](C)CO)C[C@H]1C | nt | -6.0 | nt | nt | -9.9[16.7 µM] | nt
C[C@@H]1CN([C@H](C)CO)C(=O)c2cccc(NS(=O)(=O)c3cn(C)cn3)c2O[C@H]1CN(C)S(=O)(=O)c1cccs1 | nt | nt | nt | nt | 1.7[16.7 µM] | nt
O=C(NCc1ccccc1)[C@@]1(Cc2ccccc2)COC(c2ccc(OCCCO)cc2)=N1 | nt | -4.5 | nt | nt | nt | nt
C/C(=N\Nc1ccc([N+](=O)[O-])cc1)c1ccc(C#N)cc1 | -1.2 | 24.1 | 77.6* | -2.1 | 2.8 | -77.6
C[C@@H]1CN([C@H](C)CO)C(=O)c2cc(-c3cccnc3)cnc2O[C@H]1CN(C)C(=O)c1ccccc1F | nt | -3.3 | nt | nt | -4.3[16.7 µM] | nt
C[C@H]1CCCCO[C@H](CN(C)S(=O)(=O)c2ccccc2)[C@@H](C)CN([C@@H](C)CO)C(=O)c2cc(NC(=O)CCCN(C)C)ccc2O1 | nt | 2.0 | nt | nt | 12.3[16.7 µM] | nt
COc1ccc(NC(=S)Nc2ccc(S(N)(=O)=O)cc2)c(OC)c1 | 36.7* | 2.8 | -16.6 | -1.1 | nt | 16.6
C[C@@H]1CN([C@H](C)CO)S(=O)(=O)c2ccc(C3=CCCC3)cc2O[C@@H]1CN(C)C(=O)c1cnccn1 | nt | 6.3 | nt | nt | -34.7[16.7 µM] | nt
COc1ccc(S(=O)(=O)Nc2cccc3c2O[C@@H](CN(C)Cc2ccc(C(F)(F)F)cc2)[C@H](C)CN([C@H](C)CO)C3=O)cc1 | nt | 7.1 | nt | nt | 102.2*[16.7 µM] | nt
Cc1nc2sccn2c(=O)c1Cl | -0.1 | 2.4 | -16.9 | -2.4 | nt | 16.9
CCc1ccc(S(=O)(=O)N/N=C\c2cn(CC(N)=O)c3ccccc23)cc1 | -3.6 | 6.5 | -37.0 | -1.7 | nt | 37.0
CC(C)CC#Cc1cnc2c(c1)C(=O)N([C@H](C)CO)C[C@H](C)[C@H](CN(C)C(=O)c1cccnc1)O2 | nt | 10.6 | nt | nt | 17.6[16.7 µM] | nt
Cc1ccccc1-c1cnc2c(c1)C(=O)N([C@@H](C)CO)C[C@H](C)[C@H](CN(C)C(=O)c1ccc(F)cc1)O2 | nt | -3.7 | nt | nt | nt | nt
CCC(C)C(=O)Nc1nc(C)c(-c2csc(Nc3ccccc3OC)n2)s1 (stereo not drawn) | -0.5 | nt | 77.9* | 0.2 | nt | -77.9
COc1ccccc1CNC(=O)CN1C(=O)c2cccc(N)c2C1=O | -6.0 | -2.8 | -5.6 | -2.8 | -2.9 | 5.6
O=C(CNC(=O)c1ccc(S(=O)(=O)N2CCCC2)cc1)N/N=C/c1ccc(Cl)cc1 | -0.8 | 1.5 | 72.1* | -1.2 | -2.6 | -72.1
COc1ccc(/C(C)=N/Nc2nc(C)cc(-c3ccccc3)n2)cc1 | nt | nt | nt | nt | -6.1 | nt
COc1cc(NC(=O)c2cccc([N+](=O)[O-])c2)ccc1NC(=O)c1ccco1 | -1.6 | nt | 88.7* | -1.4 | nt | -88.7
SMILES | CAL PDZ FP-1 | ARNT TACC3 PPI | SR-BI DiI inh | CAL PDZ FP-2 | miR122 inh | SR-BI DiI-HDL act
O=C(NC12CC3CC(CC(C3)C1)C2)c1ccc(-c2ccc(Cl)cc2)o1 | 2.1 | -8.6 | 36.4 | -0.5 | nt | -36.4
COc1ccc(C(=O)N/C(=C/c2cccs2)C(=O)NN)cc1OC | nt | 0.3 | 74.6* | -0.4 | -5.1 | -74.6
CCN(CC)S(=O)(=O)c1ccc(Cl)c(NC(=S)NC(=O)C2CCCC2)c1 | 19.4 | -3.4 | 71.1* | -1.7 | -1.9 | -71.1
CCOc1ccc(OCCn2nnc3ccccc3c2=O)cc1 | -8.4 | -0.4 | -152.1 | -1.3 | nt | 152.1*
Cc1ccc(S(=O)(=O)Nc2ccc3c(c2)C(=O)N([C@@H](C)CO)C[C@@H](C)[C@H](CN(C)C(=O)Nc2ccc4c(c2)OCO4)O3)cc1 | nt | nt | nt | nt | 3.1[16.7 µM] | nt
O=C(O)CCCCCN1C(=O)CCC1=O | 45.3* | -7.3 | -22.1 | nt | 6.8 | 22.1
O=C(NCC(=O)N1CCN(Cc2ccccc2)CC1)c1ccc(Cl)cc1 | -0.5 | 0.8 | 12.2 | -1.6 | nt | -12.2
Cc1ccc(OC(C)C(=O)Nc2ccc(C)c(S(=O)(=O)Nc3ccc(C)cc3C)c2)cc1 (stereo not drawn) | -2.6 | -10.6 | 57.0 | -1.7 | 195.7* | -57.0
CCCCC(=O)Nc1ccc(Br)cn1 | -2.1 | -3.0 | -11.4 | -0.8 | -4.7 | 11.4
COCC(=O)N(C)C[C@H]1Oc2cc(-c3ccccc3F)ccc2S(=O)(=O)N([C@@H](C)CO)C[C@H]1C | nt | -4.1 | nt | nt | -55.2[16.7 µM] | nt
COc1ccccc1CC(NC(C)=O)C(=O)NC1CCN(C(=O)c2ccc([N+](=O)[O-])cc2)CC1 (stereo not drawn) | 1.6 | 1.4 | -11.8 | -1.4 | nt | 11.8
Cc1c(C(=O)Nc2ccc(F)c(F)c2)oc2ccc(S(=O)(=O)N3CCCCC3)cc12 | -1.7 | -7.5 | 75.1* | -2.0 | -0.6 | -75.1
COc1ccc(CC2CCOC2=O)cc1 (stereo not drawn) | 62.0* | -3.9 | -4.8 | 0.3 | -3.5 | 4.8
CC1=C(c2ccccc2)CCC1=O | -2.3 | -2.7 | -28.5 | 1.4 | 6.8 | 28.5
O=C(O)C(Cc1ccccc1)N1C(=O)/C(=C/c2cccs2)SC1=S (stereo not drawn) | -4.4 | 38.2 | -10.0 | -1.1 | 0.0 | 10.0
